In ChEMBL document CHEMBL1132559 (J Med Chem, 1999):

Assays:
[1] = molecular target: Histamine H1 receptor (Bos taurus) (UniProt P30546); experiment: Inhibition of [3H]pyrilamine binding to Histamine H1 receptor of bovine cerebellar membrane at 10e-7 M
Procedure, shortened: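 Single-concentration screen at 10^-7 M: displacement of [3H]pyrilamine (2.0 nM) from bovine cerebellar membranes, triprolidine as reference. Reported as % inhibition versus binding with no drug, mean of duplicate tubes in one experiment.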

[2] = molecular target: Adrenergic receptor alpha-1 (Rattus norvegicus) (UniProt P15823+P23944+P43140); experiment: Displacement of [3H]prazosin from Alpha-1 adrenergic receptor of rat cortical membrane at 10e-7 M
Procedure, shortened: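 Single-concentration screen at 10^-7 M: displacement of [3H]prazosin (0.5 nM) from rat cortical membranes, prazosin as reference. Reported as % inhibition versus binding with no drug, mean of duplicate tubes in one experiment. Checked against a verification screen.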

[3] = test system: Serotonin transporter (Rattus norvegicus); experiment: Displacement of [3H]-citalopram from rat forebrain membrane serotonin transporter at 10e-7 M
[4] = molecular target: Norepinephrine transporter (Rattus norvegicus) (UniProt Q9WTR4); experiment: Inhibition of [3H]desmethylimipramine binding to […] of rat cortical membrane at 10e-7 M
Procedure, shortened: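 Single-concentration screen at 10^-7 M: displacement of [3H]desmethylimipramine (3.0 nM) from rat cortical membranes, desipramine as reference. Reported as % inhibition versus binding with no drug, mean of duplicate tubes in one experiment.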

[5] = molecular target: 5-hydroxytryptamine receptor 2A (Rattus norvegicus) (UniProt P14842); experiment: Displacement of [3H]ketanserin from rat cortical membrane 5-hydroxytryptamine 2A receptor at 10e-7 M
Procedure, shortened: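 Single-concentration screen at 10^-7 M: displacement of [3H]ketanserin (1.0 nM) from rat cortical membranes, methysergide as reference. Reported as % inhibition versus binding with no drug, mean of duplicate tubes in one experiment. Checked against a verification screen.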

[6] = molecular target: D(2) dopamine receptor (Rattus norvegicus) (UniProt P61169); experiment: Displacement of [3H]sulpiride from rat striatal membrane Dopamine receptor D2 at 10e-7 M
Procedure, shortened: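 Single-concentration screen at 10^-7 M: displacement of [3H]sulpiride (3.0 nM) from rat striatal membranes, sulpiride as reference. Reported as % inhibition versus binding with no drug, mean of duplicate tubes in one experiment.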

[7] = test system: Sigma non-opioid intracellular receptor 1 (Sus scrofa); experiment: Inhibition of [3H](+)-pentazocine binding to Sigma opioid receptor type 1 of pig brain membranes at 10e-7 M
[8] = molecular target: T1, Adrenergic receptor alpha-1 (Rattus norvegicus, UniProt P15823+P23944+P43140); experiment: Compound was tested for the inhibition of [3H]-prazosin binding to Alpha-1 adrenergic receptor; type: protein assay
T1 sequence (P15823 whole entry): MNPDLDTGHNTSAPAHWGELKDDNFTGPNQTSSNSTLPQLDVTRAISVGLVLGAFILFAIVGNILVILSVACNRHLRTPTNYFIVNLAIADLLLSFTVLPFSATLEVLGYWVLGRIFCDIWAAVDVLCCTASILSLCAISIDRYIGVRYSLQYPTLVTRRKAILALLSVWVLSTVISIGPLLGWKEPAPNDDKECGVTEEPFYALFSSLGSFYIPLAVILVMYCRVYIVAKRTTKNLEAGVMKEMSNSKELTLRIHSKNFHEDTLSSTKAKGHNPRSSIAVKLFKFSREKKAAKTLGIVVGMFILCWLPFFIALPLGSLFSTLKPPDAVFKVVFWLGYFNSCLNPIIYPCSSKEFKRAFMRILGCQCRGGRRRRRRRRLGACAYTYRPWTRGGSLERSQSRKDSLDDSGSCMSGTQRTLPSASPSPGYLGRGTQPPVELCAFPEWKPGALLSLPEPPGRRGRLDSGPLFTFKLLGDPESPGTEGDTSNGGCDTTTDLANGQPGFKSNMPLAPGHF
T1 sequence (P23944 whole entry): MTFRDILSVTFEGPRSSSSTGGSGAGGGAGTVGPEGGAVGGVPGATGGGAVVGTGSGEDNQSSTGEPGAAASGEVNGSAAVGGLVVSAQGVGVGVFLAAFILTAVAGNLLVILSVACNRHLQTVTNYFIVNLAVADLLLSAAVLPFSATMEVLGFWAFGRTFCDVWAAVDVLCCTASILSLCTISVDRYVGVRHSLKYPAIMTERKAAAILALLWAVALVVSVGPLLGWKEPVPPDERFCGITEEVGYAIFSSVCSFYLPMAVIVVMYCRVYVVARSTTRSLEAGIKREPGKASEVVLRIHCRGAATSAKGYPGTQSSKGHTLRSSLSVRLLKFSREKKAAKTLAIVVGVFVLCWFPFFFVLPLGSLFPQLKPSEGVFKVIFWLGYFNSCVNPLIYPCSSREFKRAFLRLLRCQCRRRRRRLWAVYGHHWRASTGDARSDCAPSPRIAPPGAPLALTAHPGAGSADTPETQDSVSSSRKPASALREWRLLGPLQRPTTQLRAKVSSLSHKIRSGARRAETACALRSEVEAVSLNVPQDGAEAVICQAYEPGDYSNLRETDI
T1 sequence (P43140 whole entry): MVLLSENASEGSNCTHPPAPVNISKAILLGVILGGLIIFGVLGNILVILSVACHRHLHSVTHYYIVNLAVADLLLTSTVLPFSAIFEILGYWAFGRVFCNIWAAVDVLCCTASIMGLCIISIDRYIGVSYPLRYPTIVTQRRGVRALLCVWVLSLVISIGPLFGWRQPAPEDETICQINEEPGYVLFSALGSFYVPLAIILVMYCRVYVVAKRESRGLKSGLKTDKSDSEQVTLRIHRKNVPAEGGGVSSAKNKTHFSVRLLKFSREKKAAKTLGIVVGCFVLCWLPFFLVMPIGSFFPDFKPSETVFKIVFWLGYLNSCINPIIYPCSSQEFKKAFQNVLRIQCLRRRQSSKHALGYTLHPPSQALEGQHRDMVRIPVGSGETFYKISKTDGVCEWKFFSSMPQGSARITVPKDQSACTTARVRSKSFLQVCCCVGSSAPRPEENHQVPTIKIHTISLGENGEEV
Procedure, shortened: (§1)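 Radioligand displacement on rat cortical membranes using [3H]prazosin (0.5 nM), with prazosin as the reference compound. IC50 derived from six test concentrations, each in triplicate, in one experiment. Run at an external screening laboratory.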

[9] = molecular target: T2, 5-hydroxytryptamine receptor 2A (Rattus norvegicus, UniProt P14842); experiment: Compound was tested for the inhibition of [3H]ketanserin binding to 5-hydroxytryptamine 2A receptor
Procedure, shortened: (§2)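 Radioligand displacement on rat cortical membranes using [3H]ketanserin (1.0 nM), with methysergide as the reference compound. IC50 derived from six test concentrations, each in triplicate, in one experiment. Run at an external screening laboratory.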

[10] = molecular target: T2, 5-hydroxytryptamine receptor 2A; experiment: Compound was tested for it's binding affinity towards 5-hydroxytryptamine 2A receptor; procedure, shortened: as §2
[11] = molecular target: T1, Adrenergic receptor alpha-1; experiment: Compound was tested for it's binding affinity towards alpha-1 adrenergic receptor; type: protein assay; procedure, shortened: as §1
[12] = species on record: Rattus norvegicus; experiment: In vitro functional activity (pA2) by using isolated rat aorta smooth muscle preparation (on serotonergic system); details: Muscle tissue, read-out: pA2 (converted)
Procedure, shortened: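 Aorta strips from male Sprague–Dawley rats (200-300 g), 3-7 preparations, isometric contraction recorded. Cumulative serotonin concentration-response curves built stepwise once each response was steady.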

[13] = species on record: Rattus norvegicus; experiment: In vitro functional activity (pA2) by using isolated rat vas deferens smooth muscle preparation (on adrenergic system); details: Muscle tissue, read-out: pA2 (converted)
Procedure, shortened: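 Vas deferens from male Sprague–Dawley rats (200-300 g), 3-4 preparations, isometric contraction recorded. Cumulative L-noradrenaline concentration-response curves built stepwise once each response was steady.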

[14] = molecular target: T1, Adrenergic receptor alpha-1; experiment: Compound was tested for it's binding affinity towards Alpha-1 adrenergic receptor; type: protein assay; procedure, shortened: as §1

Chain of 5-hydroxytryptamine receptor 2A (Rattus norvegicus) (P14842 whole entry): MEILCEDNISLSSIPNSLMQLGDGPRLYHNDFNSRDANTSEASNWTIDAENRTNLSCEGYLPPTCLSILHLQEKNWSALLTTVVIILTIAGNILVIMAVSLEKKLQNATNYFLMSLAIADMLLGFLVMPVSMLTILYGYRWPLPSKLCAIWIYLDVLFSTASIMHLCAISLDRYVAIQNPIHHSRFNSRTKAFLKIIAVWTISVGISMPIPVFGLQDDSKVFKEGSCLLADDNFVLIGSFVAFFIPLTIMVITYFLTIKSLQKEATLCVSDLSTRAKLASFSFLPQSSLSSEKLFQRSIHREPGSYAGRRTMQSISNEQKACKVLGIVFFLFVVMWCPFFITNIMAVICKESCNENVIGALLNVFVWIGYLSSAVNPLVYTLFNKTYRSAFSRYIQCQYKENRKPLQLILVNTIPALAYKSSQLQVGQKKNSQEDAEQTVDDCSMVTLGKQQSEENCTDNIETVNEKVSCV
T2 sequence (P14842 whole entry): as above
Chain of Norepinephrine transporter (Rattus norvegicus) (Q9WTR4 as listed by the source): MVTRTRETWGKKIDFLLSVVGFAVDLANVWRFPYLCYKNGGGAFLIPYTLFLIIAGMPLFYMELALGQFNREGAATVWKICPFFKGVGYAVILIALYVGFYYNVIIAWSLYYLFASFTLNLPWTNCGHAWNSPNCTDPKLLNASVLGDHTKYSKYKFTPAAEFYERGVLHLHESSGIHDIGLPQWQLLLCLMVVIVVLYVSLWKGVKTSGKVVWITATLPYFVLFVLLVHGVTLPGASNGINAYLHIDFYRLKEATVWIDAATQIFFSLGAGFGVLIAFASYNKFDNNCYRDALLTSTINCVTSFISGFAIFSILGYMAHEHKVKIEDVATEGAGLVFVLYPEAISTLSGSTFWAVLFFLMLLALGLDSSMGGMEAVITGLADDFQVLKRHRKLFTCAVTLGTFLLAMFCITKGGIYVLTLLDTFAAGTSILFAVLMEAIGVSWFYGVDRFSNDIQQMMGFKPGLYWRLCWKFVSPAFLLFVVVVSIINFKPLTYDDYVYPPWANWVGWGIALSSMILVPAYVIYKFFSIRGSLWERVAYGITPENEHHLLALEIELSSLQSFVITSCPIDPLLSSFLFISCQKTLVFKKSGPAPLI
Chain of D(2) dopamine receptor (Rattus norvegicus) (P61169 whole entry): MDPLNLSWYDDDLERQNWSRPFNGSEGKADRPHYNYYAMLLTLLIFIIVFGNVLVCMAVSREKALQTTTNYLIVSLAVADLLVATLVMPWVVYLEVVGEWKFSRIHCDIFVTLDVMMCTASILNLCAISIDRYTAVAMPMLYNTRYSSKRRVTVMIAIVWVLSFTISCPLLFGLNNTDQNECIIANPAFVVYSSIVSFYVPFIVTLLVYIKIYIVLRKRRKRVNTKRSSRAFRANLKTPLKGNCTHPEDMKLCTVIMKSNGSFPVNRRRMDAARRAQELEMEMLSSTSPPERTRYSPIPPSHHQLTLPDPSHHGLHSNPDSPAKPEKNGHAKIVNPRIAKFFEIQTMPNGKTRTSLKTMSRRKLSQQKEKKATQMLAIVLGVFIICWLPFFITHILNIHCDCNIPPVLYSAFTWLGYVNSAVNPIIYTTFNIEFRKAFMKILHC
Chain of Histamine H1 receptor (Bos taurus) (P30546 whole entry): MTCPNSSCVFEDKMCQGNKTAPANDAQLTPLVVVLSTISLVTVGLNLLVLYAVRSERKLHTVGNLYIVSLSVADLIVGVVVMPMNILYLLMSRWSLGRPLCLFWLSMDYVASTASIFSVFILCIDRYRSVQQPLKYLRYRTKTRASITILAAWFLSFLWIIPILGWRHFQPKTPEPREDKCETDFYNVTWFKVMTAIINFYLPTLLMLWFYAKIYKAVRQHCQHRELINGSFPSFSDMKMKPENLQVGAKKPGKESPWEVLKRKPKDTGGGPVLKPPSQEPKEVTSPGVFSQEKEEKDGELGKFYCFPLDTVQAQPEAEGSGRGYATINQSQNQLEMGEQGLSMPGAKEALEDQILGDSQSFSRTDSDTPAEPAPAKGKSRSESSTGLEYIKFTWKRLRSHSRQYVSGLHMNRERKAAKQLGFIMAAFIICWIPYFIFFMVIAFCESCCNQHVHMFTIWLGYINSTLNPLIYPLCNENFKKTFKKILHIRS

Row | inhibition [1] | inhibition [2] | inhibition [3] | inhibition [4] | inhibition [5] | inhibition [6] | inhibition [7] | IC50 [8] | IC50 [9] | IC50 [10] | IC50 [11] | IC50 [14] | Structure (SMILES) | Kb [12] | Kb [13]
1 | 0% | 10% | 15% | 4% | 0% | 2% | 30% |  |  |  |  |  | CN(CCCn1nc2ccccn2c1=O)CCNc1cccc(Cl)c1 |  | 
2 | 0% | 8% | 10% | 0% | 4% | 3% | 29% |  |  |  |  |  | O=c1n(CCCNCCNc2cccc(Cl)c2)nc2ccccn12 |  | 
3 | 4% | 2% | 0% | 0% | 0% | 4% | 9% |  |  |  |  |  | CC1C(=O)N(c2cccc(Cl)c2)CCN1CCCn1nc2ccccn2c1=O (centres undefined) |  | 
4 | 7% | 25% | 15% | 0% | 34% | 0% | 68% |  |  |  |  |  | CC1CN(CCCn2nc3ccccn3c2=O)CCN1c1cccc(Cl)c1 (centres undefined) |  | 
5 | 0% | 12% | 23% | 0% | 0% | 4% | 65% |  |  |  |  |  | CN(CCNCCCn1nc2ccccn2c1=O)c1cccc(Cl)c1 |  | 
6 | 9% | 11% | 38% | 0% | 40% | 3% | 81% |  |  |  |  |  | CC1CN(CCCn2nc3ccccn3c2=O)C(C)(C)CN1c1cccc(Cl)c1 (centres undefined) |  | 
7 | 7% | 27% | 4% | 0% | 52% | 3% | 34% | 0.531 µM | 0.094 µM |  |  |  | CC(CN1CCN(c2cccc(Cl)c2)CC1)Cn1nc2ccccn2c1=O (centres undefined) |  | 
8 | 2% | 5% | 2% | 0% | 5% | 0% | 12% |  |  |  |  |  | O=C1CN(CCCn2nc3ccccn3c2=O)CCN1c1cccc(Cl)c1 |  | 
9 | 31% | 26% | 63% | 0% | 65% | 2% | 58% | 0.627 µM | 0.017 µM |  |  |  | CC(CCn1nc2ccccn2c1=O)N1CCN(c2cccc(Cl)c2)CC1 (centres undefined) |  | 
10 | 13% | 37% | 45% | 2% | 69% | 8% | 43% | 0.471 µM | 0.031 µM |  |  |  | CC1CN(c2cccc(Cl)c2)CCN1CCCn1nc2ccccn2c1=O (centres undefined) |  | 
11 | 12% | 7% | 6% | 0% | 20% | 0% | 65% |  |  |  |  |  | CC(CN1CCN(c2cccc(Cl)c2)C(C)C1)Cn1nc2ccccn2c1=O (centres undefined) |  | 
12 |  |  |  |  |  |  |  |  |  | 0.0254 µM | 0.981 µM |  | C[C@H]1CN(c2cccc(Cl)c2)CCN1CCCn1nc2ccccn2c1=O | 0.00316 µM | 3.98 µM
13 | 14% | 44% | 20% | 0% | 60% | 10% | 43% | 0.493 µM | 0.169 µM |  |  |  | CCC1CN(c2cccc(Cl)c2)CCN1CCCn1nc2ccccn2c1=O (centres undefined) |  | 
14 |  |  |  |  |  |  |  |  |  | 0.234 µM |  | 0.533 µM | C[C@@H]1CN(c2cccc(Cl)c2)CCN1CCCn1nc2ccccn2c1=O | 0.0126 µM | 0.158 µM
15 | 5% |  |  | 0% | 78% | 12% |  |  |  |  |  |  | O=c1n(CCCN2CCN(c3cccc(Cl)c3)CC2)nc2ccccn12 |  | 
